How the values were obtained:
[1] = tested on: Panel breast (Carcinoma cell lines); assay: log molar concentration required to cause total growth inhibition of breast tumor cell lines; type: functional; conditions: Homo sapiens, read-out: Log TGI (converted)
How it was run: (§1)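 TGI from the NCI 60 human tumor cell line in vitro screen: log of the molar drug concentration causing total growth inhibition, reported for the named cell panel.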

CAKI-1 [2] = assay: in vitro antitumor activity against CAKI-1 tumor cell lines; type: functional; conditions: Homo sapiens
[3] = tested on: Panel CNS (Carcinoma cell lines); assay: log molar concentration required to cause total growth inhibition of CNS cancer cell lines; type: functional; conditions: Homo sapiens, read-out: Log TGI (converted); how it was run: as §1
[4] = tested on: Panel colon (Carcinoma cell lines); assay: log molar concentration required to cause total growth inhibition of colon tumor cell lines; type: functional; conditions: Homo sapiens, read-out: Log TGI (converted); how it was run: as §1
HCT-116 [5] = assay: in vitro antitumor activity against HCT116 tumor cell lines; type: functional; conditions: Homo sapiens
HL-60 [6] = assay: in vitro antitumor activity against HL-60(TB) tumor cell lines; type: functional; conditions: Homo sapiens
Tumor Cell line [7] = assay: in vitro antitumor activity against NCI 's human tumor cell lines; type: functional; conditions: read-out: Average log GI50 (converted)
How it was run: (§2)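 NCI in vitro screen of 60 human tumor cell lines. […] The value is calculated from all cell lines tested.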

MDA-MB-435 [8] = assay: in vitro antitumor activity against MAD-MB-435NCI 's human tumor cell lines; type: functional
Tumor Cell line [9] = assay: (§3) log molar concentration required to cause total growth inhibition of leukemic tumor cell lines; type: functional; conditions: Homo sapiens, read-out: Log TGI (converted); how it was run: as §1
MDA-N [10] = assay: in vitro antitumor activity against MDA-N tumor cell lines; type: functional; conditions: Homo sapiens
Melanoma tumor cell line [11] = assay: log molar concentration required to cause total growth inhibition of melanomic tumor cell lines; type: functional; conditions: Homo sapiens, read-out: Log TGI (converted); how it was run: as §1
NCI-H460 [12] = assay: in vitro antitumor activity against NCI-H460 tumor cell lines; type: functional; conditions: Homo sapiens
OVCAR-3 [13] = assay: in vitro antitumor activity against OVCAR-3 tumor cell lines; type: functional; conditions: Homo sapiens
NSCLC = assay: log molar concentration required to cause total growth inhibition of non-small cell lung tumor cell lines; type: functional; conditions: Homo sapiens, read-out: Log TGI (converted); how it was run: as §1
PC-3 [14] = assay: in vitro antitumor activity against PC-3 tumor cell lines; type: functional; conditions: Homo sapiens
[15] = tested on: Panel prostate (Carcinoma cell lines); assay: log molar concentration required to cause total growth inhibition of prostate tumor cell lines; type: functional; conditions: Homo sapiens, read-out: Log TGI (converted); how it was run: as §1
[16] = tested on: Panel renal (Carcinoma cell lines); assay: log molar concentration required to cause total growth inhibition of renal tumor cell lines; type: functional; conditions: Homo sapiens, read-out: Log TGI (converted); how it was run: as §1
SF-295 [17] = assay: in vitro antitumor activity against SF-295 tumor cell lines; type: functional; conditions: Homo sapiens
SK-MEL-5 [18] = assay: in vitro antitumor activity against SK-MEL-5 tumor cell lines; type: functional; conditions: Homo sapiens
U-251 [19] = assay: in vitro antitumor activity against U-251 tumor cell lines; type: functional; conditions: Homo sapiens
Tubulin = Tubulin (Bos taurus, UniProt Q6B856+Q862L2+Q862F3); assay: Inhibition of tubulin polymerization; type: functional
Tumor Cell line [20] = assay: log molar concentration required to cause total growth inhibition of NCI 's human tumor cell lines; type: functional; conditions: read-out: Log TGI (converted)
How it was run: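 NCI 60 human tumor cell line in vitro screen. TGI is the log molar concentration giving total growth inhibition, calculated from all cell lines tested.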

[21] = tested on: Panel ovarian (Carcinoma cell lines); assay: log molar concentration required to cause total growth inhibition of ovarian tumor cell lines; type: functional; conditions: Homo sapiens, read-out: Log TGI (converted); how it was run: as §1
Tumor Cell line [22] = assay: (§4) In vitro antitumor activity against NCI 's human tumor cell lines; type: functional
How it was run: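 Tested in the NCI 60 human tumor cell line in vitro screen. […] The value is calculated from all cell lines tested, as an average log GI50.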

Tubulin (Bos taurus) = Tubulin (Bos taurus) (UniProt Q6B856+Q862L2+Q862F3); assay: Inhibition of radiolabeled colchicine binding to tubulin; type: protein assay; parameters: concentration or dose not given beside the values; conditions: concentration not given here
How it was run: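 Measured by DEAE-cellulose filter binding. The 0.1 mL mixture held bovine brain tubulin 1.0 µM, 1.0 M monosodium glutamate (pH 6.6), 1 mM MgCl2, 0.1 mM GTP, 5.0 µM [3H]colchicine, 5% DMSO and inhibitor at 5.0 µM. It was incubated 20 min at 37 °C, filtered through two DEAE-cellulose papers, washed with water and counted by liquid scintillation.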

HL-60 [23] = assay: In vitro antitumor activity against HL-60(TB) tumor cell lines; type: functional; conditions: Homo sapiens
Tumor Cell line [24] = assay: as §4; type: functional; conditions: read-out: Average log GI50 (converted); how it was run: as §2
leukaemia cell line = assay: as §3; type: functional; conditions: Homo sapiens, read-out: Log TGI (converted); how it was run: as §1
MDA-N [25] = assay: In vitro antitumor activity against MDA-N tumor cell lines; type: functional; conditions: Homo sapiens
Melanoma tumor cell line [26] = assay: log molar concentration required to cause total growth inhibition of melanomicell lines; type: functional; conditions: Homo sapiens, read-out: Log TGI (converted); how it was run: as §1
NCI-H460 [27] = assay: In vitro antitumor activity against NCI-H460 tumor cell lines; type: functional; conditions: Homo sapiens
OVCAR-3 [28] = assay: In vitro antitumor activity against OVCAR-3 tumor cell lines; type: functional; conditions: Homo sapiens
PC-3 [29] = assay: In vitro antitumor activity against PC-3 tumor cell lines; type: functional; conditions: Homo sapiens
SF-295 [30] = assay: In vitro antitumor activity against SF-295 tumor cell lines; type: functional; conditions: Homo sapiens
SK-MEL-5 [31] = assay: In vitro antitumor activity against SK-MEL-5 tumor cell lines; type: functional; conditions: Homo sapiens
U-251 [32] = assay: In vitro antitumor activity against U-251 tumor cell lines; type: functional; conditions: Homo sapiens
HCT-116 [33] = assay: In vitro antitumor activity against HCT116 tumor cell lines; type: functional; conditions: Homo sapiens
MDA-MB-435 [34] = assay: In vitro antitumor activity against MDA-MB-435 NCI 's human tumor cell lines; type: functional
CAKI-1 [35] = assay: In vitro antitumor activity against CAKI-1 tumor cell lines; type: functional; conditions: Homo sapiens
[36] = tested on: Panel CNS (Carcinoma cell lines); assay: log molar concentration required to cause total growth inhibition of CNS cancer tumor cell lines; type: functional; conditions: Homo sapiens, read-out: Log TGI (converted); how it was run: as §1
Leukemic tumor cell line = assay: as §3; type: functional; conditions: Homo sapiens, read-out: Log TGI (converted); how it was run: as §1

Structure (SMILES)	TGI [1]	TGI [4]	TGI (Melanoma tumor cell line [11])	TGI (NSCLC)	TGI [15]	TGI [16]	IC50 (Tubulin)	TGI (Tumor Cell line [20])	TGI [21]	inhibition (Tubulin (Bos taurus))	GI50 (HL-60 [23])	GI50 (Tumor Cell line [24])	GI50 (MDA-N [25])	GI50 (NCI-H460 [27])	GI50 (OVCAR-3 [28])	GI50 (PC-3 [29])	GI50 (SF-295 [30])	GI50 (SK-MEL-5 [31])	GI50 (U-251 [32])	GI50 (HCT-116 [33])	also measured
Oc1cc(-c2cccc(Cl)c2)nc2ncccc12	1170 nM	16200 nM	97700 nM	85100 nM	2630 nM	49000 nM	1500 nM	24000 nM	31600 nM	–	–	–	–	–	–	–	–	–	–	–	GI50 (CAKI-1 [2]): 56.2 nM; TGI [3]: 16600 nM; GI50 (HCT-116 [5]): 28.8 nM; GI50 (HL-60 [6]): 10.5 nM; GI50 (Tumor Cell line [7]): 229 nM; GI50 (MDA-MB-435 [8]): < 10 nM; TGI (Tumor Cell line [9]): 38900 nM; GI50 (MDA-N [10]): 17.4 nM; GI50 (NCI-H460 [12]): 87.1 nM; GI50 (OVCAR-3 [13]): 45.7 nM; GI50 (PC-3 [14]): 22.4 nM; GI50 (SF-295 [17]): 63.1 nM; GI50 (SK-MEL-5 [18]): 52.5 nM; GI50 (U-251 [19]): 145 nM
COc1cc([C@@H]2c3cc4c(cc3[C@H](O)[C@H]3COC(=O)[C@H]23)OCO4)cc(OC)c1OC [PODOFILOX]	–	–	–	–	–	–	–	–	–	76%	–	–	–	–	–	–	–	–	–	–	average log GI50 (Tumor Cell line [22]): -7.54 M
Cc1cnc2[nH]c(-c3cccc(Cl)c3)cc(=O)c2c1	12900 nM	9550 nM	–	44700 nM	> 100000 nM	87100 nM	720 nM	30900 nM	15800 nM	33%	30.9 nM	269 nM	> 100000 nM	50.1 nM	22.4 nM	> 100000 nM	25.1 nM	70.8 nM	69.2 nM	30.2 nM	TGI [3]: 1910 nM; TGI (leukaemia cell line): 72400 nM; TGI (Melanoma tumor cell line [26]): 47900 nM; GI50 (MDA-MB-435 [34]): < 10 nM; GI50 (CAKI-1 [35]): 42.7 nM
Cc1cnc2[nH]c(-c3cccc(F)c3)cc(=O)c2c1	537 nM	324 nM	32400 nM	16200 nM	692 nM	55000 nM	630 nM	5130 nM	26900 nM	43%	20.4 nM	50.1 nM	11.8 nM	38.9 nM	13.5 nM	34.7 nM	27.5 nM	28.2 nM	40.7 nM	24 nM	TGI [36]: 3090 nM; TGI (Leukemic tumor cell line): 2690 nM; GI50 (MDA-MB-435 [34]): < 10 nM; GI50 (CAKI-1 [35]): 28.2 nM
Cc1cccc(-c2cc(O)c3cccnc3n2)c1	–	–	–	–	–	–	3300 nM	–	–	–	–	–	–	–	–	–	–	–	–	–	GI50 (CAKI-1 [2]): 37.1 nM; GI50 (HCT-116 [5]): 22.4 nM; GI50 (HL-60 [6]): 19.1 nM; GI50 (Tumor Cell line [7]): 95.5 nM; GI50 (MDA-MB-435 [8]): < 10 nM; GI50 (MDA-N [10]): < 10 nM; GI50 (NCI-H460 [12]): 25.7 nM; GI50 (OVCAR-3 [13]): 41.7 nM; GI50 (PC-3 [14]): 42.7 nM; GI50 (SF-295 [17]): 37.1 nM; GI50 (SK-MEL-5 [18]): 25.7 nM; GI50 (U-251 [19]): 44.7 nM
Cc1ccnc2nc(-c3cccc(Cl)c3)cc(O)c12	813 nM	12000 nM	70800 nM	100000 nM	2340 nM	69200 nM	1000 nM	25700 nM	27500 nM	32%	< 10 nM	158 nM	11.8 nM	38.9 nM	31.6 nM	15.5 nM	40.7 nM	41.7 nM	52.5 nM	15.8 nM	TGI [36]: 18200 nM; TGI (Leukemic tumor cell line): 100000 nM; GI50 (MDA-MB-435 [34]): < 10 nM; GI50 (CAKI-1 [35]): 33.1 nM

From ChEMBL document CHEMBL1130393, “Antitumor agents. 178. Synthesis and biological evaluation of substituted 2-aryl-1,8-naphthyridin-4(1H)-ones as antitumor agents that inhibit tubulin polymerization” (J Med Chem, 1997)
